Screening results from PubChem.
OXTR ag = activates the human oxytocin receptor; 0.32% of 320,000 active; CHO-OTR cells, Fluo-8 calcium fluorescence; normalized: DMSO 0%, oxytocin 100%; activation, % at 3 µM; P30559;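 active = activation above the mean of all tested compounds plus 3 SD, cutoff set per screening run, cut at about 20% in these data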;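 note: peak over basal fluorescence ratio from a 100 s FLIPR kinetic read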
Target sequence (P30559 whole entry, looked up): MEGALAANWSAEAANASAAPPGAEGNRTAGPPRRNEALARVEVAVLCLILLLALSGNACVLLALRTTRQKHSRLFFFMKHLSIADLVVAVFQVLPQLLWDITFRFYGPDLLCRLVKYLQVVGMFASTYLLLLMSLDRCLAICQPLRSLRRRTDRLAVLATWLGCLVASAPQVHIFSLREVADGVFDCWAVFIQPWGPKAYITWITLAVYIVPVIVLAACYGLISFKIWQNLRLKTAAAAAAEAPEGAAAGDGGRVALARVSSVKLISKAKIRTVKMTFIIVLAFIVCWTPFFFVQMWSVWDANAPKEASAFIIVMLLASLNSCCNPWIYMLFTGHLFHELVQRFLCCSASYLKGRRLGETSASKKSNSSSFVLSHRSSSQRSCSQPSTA
TRPML3 agonist = human mucolipin-3 channel agonism. Q8TDD5. activation, % at 3 µM. 0.29% of 220,000 active. HEK293 TRPML3-YFP, Fluo-8 calcium fluorescence; 100% = the carbachol control signal;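 active = activation above its plate's cutoff, the mean activation of the plate's test wells plus 3 SD, cut at about 12% in these data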
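Test system – HEK293 line with stable expression of human TRPML3-YFP channel · Control set – carbachol 87 µM final as high control (100%), DMSO as low control (0%) · Signal – Fluo-8 calcium dye fluorescence, ex 470-495, em 515-575 nm · Incubation – 1-h 37 °C dye load, 5-s basal, 120-s post-compound reads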
OXTR potentiator = human OXTR potentiation; CHO-OTR cells, Fluo-8 calcium fluorescence, potentiator mode; 0% = oxytocin EC15, 100% = EC100; activation, % at 3 µM; 0.061% of 320,000 active; AID 2445;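 active = activation above that plate's cutoff, the mean activation of tested compounds plus 3 SD, cut at about 6.6% in these data, passing the limit was not always enough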
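Measured by – Fluo-8 calcium dye fluorescence · Test system – human OTR in CHO cells · Dosing – one concentration, 3.0 µM compound · Controls – EC15 oxytocin alone as 0%, 75 nM oxytocin as 100% · Evaluation – normalized max/min fluorescence ratio, % activation · Timing – 6 min pre-incubation, 100 s read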
TRPN1 ag = agonists of zebrafish TRPN1 channel | activation, % at 3 µM | 0.18% of 220,000 active | HEK293 zebrafish TRPN1-YFP, Fluo-8 calcium fluorescence; 100% = response to 87 µM carbachol;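 active = activation above its plate's cutoff, the mean activation of test wells on that plate plus 3 SD, cut at about 19% in these data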
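System: zebrafish TRPN1-YFP in HEK293 cells / Dosing: 3 µM single point / Timing: dye loading 1 h at 37 °C, then 30 min room temperature / Signal: Fluo-8 calcium fluorescence, excitation 470-495 nm, emission 515-575 nm / Read-out basis: percent activation from peak over basal fluorescence ratio, control-normalized / Control set: high carbachol 87 µM, low DMSO alone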
V1aR counter = activates human V1a receptor in oxytocin agonist counter-screen; activation, % at 3 µM; CHO-V1R cells, Fluo-8 calcium fluorescence, agonist mode; 0% DMSO, 100% 3 nM vasopressin; 0.25% of 320,000 active; P37288;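 active = activation above the mean activation of all tested compounds plus 3 SD, per screening run, cut at about 20% in these data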;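 note: signal is peak over basal fluorescence ratio across a 100 second FLIPR read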
V1R ag confirm = human V1a receptor agonism, confirmation; CHO-V1R cells, Fluo-8 calcium fluorescence, agonist; activation, % at 3 µM; AID 434964; shares compounds with V1aR counter; 20% of 180 active;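 active = average activation exceeds primary screen hit cutoff, cut at about 21% in these data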;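 note: peak over basal fluorescence ratio during a 100 s FLIPR read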
OXTR ag counter = OXTR agonism, counter-screen for V1R agonists; shares compounds with V1aR counter; CHO-OTR cells, Fluo-8 calcium fluorescence, agonist; activation, % at 3 µM; 10% of 180 active; AID 434969;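 active = mean activation over three repeats above the cutoff from the earlier oxytocin receptor agonist screen, cut at about 20% in these data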;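 note: peak over minimum fluorescence ratio within a 100 second FLIPR read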
Large screens that a line does not name were inactive (follow-up assays come after a bar, where shown). This is a sample that favours compounds with a hit; in the whole collection about 0.55% have one here.

COc1ccccc1N1CCN(Cc2cnc(-c3ccccc3)[nH]2)CC1	none
C[N+](C)(C)CCOC(=O)CBr	none (no result: TRPML3 agonist, TRPN1 ag)
CN(C)c1ccc(/C=C/[N+](=O)[O-])cc1	V1aR counter 29 | V1R ag confirm 38 | OXTR ag counter 24
CC1(C)OC(c2ccccc2)=C/C(=C/C=C2C(=O)NC(=O)NC2=O)O1	TRPML3 agonist 24, TRPN1 ag 46, V1aR counter 22 | V1R ag confirm 37 | OXTR ag counter 25
CN1CCN(c2ccc([N+](=O)[O-])c3no[n+]([O-])c23)CC1	V1aR counter 28 | V1R ag confirm inactive | OXTR ag counter inactive
